{"data": "Measurements of several laboratories", "target": "Serine/threonine-protein kinase ULK2 (ULK2, Homo sapiens, UniProt Q8IYT8)", "note": "Protocols differ between the studies behind these lines."}
{"Compound": "O=C(NCc1ncc(C(F)(F)F)cc1Cl)c1ccc2c(c1)C1(CCS(=O)(=O)CC1)[C@H](C1CC1)N2S(=O)(=O)c1ccc(F)cc1", "effect on": "cell-free assay", "technique": "competition with immobilised ligand", "concentration": "1 µM", "measurement": "remaining binding", "value": "58%"}
{"Compound": "CCCOc1ccc(OC)c(F)c1C(=O)c1ccc(C(=O)N[C@@H]2CNC[C@H]2NC(=O)c2ccc3[nH]ncc3c2)cc1", "effect on": "enzyme activity", "mode": "inhibitor", "concentration": "10 µM", "measurement": "remaining activity", "value": "101%"}
{"Compound": "COc1cc(-c2cn(C3CCc4ccccc4N(CC(F)(F)F)C3=O)nn2)ccc1-n1ccc(C)n1 (stereo not shown)", "effect on": "cell-free assay", "technique": "competition with immobilised ligand", "concentration": "1 µM", "measurement": "remaining binding", "value": "88%"}
{"Compound": "COc1cc2c(Nc3ccc(Br)cc3F)ncnc2cc1OCC1CCN(C)CC1", "effect on": "cell-free assay", "concentration": "0.5 µM", "measurement": "remaining signal", "value": "108%"}
{"Compound": "C[C@@]1(Cc2ccc(C#N)cc2)C(=O)N(c2cc(Cl)cc(Cl)c2)c2ncc(C(=O)NC3(c4nc(C5CCC5)no4)CC3)n21", "effect on": "cell-free assay", "technique": "competition with immobilised ligand", "concentration": "1 µM", "measurement": "remaining binding", "value": "100%"}
{"Compound": "CCN1CCN(Cc2ccc(NC(=O)c3ccc(C)c(Oc4ccnc5[nH]ccc45)c3)cc2C(F)(F)F)CC1", "effect on": "target engagement in cells", "mode": "inhibitor", "technique": "chemoproteomics", "cells": "Huh-7", "concentration": "10 µM", "measurement": "inhibition", "value": "-13.4%"}
{"Compound": "CN1CC(Oc2cnc(C#N)cc2-c2ccn3nc(NC(=O)C4CC4)cc3c2)C1", "effect on": "enzyme activity", "mode": "inhibitor", "concentration": "1 µM", "measurement": "inhibition", "value": "8%"}
{"Compound": "O=C(CSc1nc2nccnc2c(=O)n1CCc1ccccc1)Nc1nccs1", "effect on": "enzyme activity", "mode": "inhibitor", "concentration": "10 µM", "measurement": "inhibition", "value": "2%"}
{"Compound": "CCCS(=O)(=O)Nc1ccc(F)c(C(=O)c2c[nH]c3ncc(-c4ccc(Cl)cc4)cc23)c1F", "effect on": "enzyme activity", "mode": "inhibitor", "concentration": "1 µM", "measurement": "inhibition", "value": "< 10%"}
{"Compound": "O=C1Nc2ccc(Cl)cc2C1=Cc1cc(Cl)c(O)c(Cl)c1", "effect on": "cell-free assay", "concentration": "0.5 µM", "measurement": "remaining signal", "value": "101%"}
{"Compound": "Cc1cc(NC(=O)c2cccc3cc(-c4cccc5[nH]nc(N)c45)ccc23)ccc1F", "effect on": "enzyme activity", "mode": "inhibitor", "concentration": "0.1 µM", "measurement": "activity vs control", "value": "105%"}
{"Compound": "CNC(=O)Nc1ccc2c(c1)[C@@]1(CC2)OC(=O)N(CC(=O)N(Cc2ccc(F)cc2)[C@@H](C)C(F)(F)F)C1=O", "effect on": "cell-free assay", "technique": "competition with immobilised ligand", "concentration": "1 µM", "measurement": "remaining binding", "value": "100%"}
{"Compound": "Cc1ccc(NC(=O)c2ccc(C)c(C(F)(F)F)c2)cc1C#Cc1nn(C2CCC(O)CC2)c2ncnc(N)c12 (stereo not shown)", "effect on": "cell-free assay", "concentration": "10 µM", "measurement": "remaining signal", "value": "100%"}
{"Compound": "O=C1NC(=O)c2cc(Nc3ccc(F)cc3)c(Nc3ccc(F)cc3)cc21", "effect on": "cell-free assay", "concentration": "0.5 µM", "measurement": "remaining signal", "value": "84.7%"}
{"Compound": "O=C(Nc1cnn(-c2csc(C(=O)NC3COC3)c2)c1)Nc1c(F)cccc1Cl", "effect on": "enzyme activity", "mode": "inhibitor", "concentration": "5 µM", "measurement": "remaining activity", "value": "105%"}
{"Compound": "CCCCN(CCCC)C(=O)CN1C[C@@H](c2cc(OC)c3c(c2)OCO3)[C@H](C(=O)O)[C@H]1CC(C)(C)CCC", "effect on": "cell-free assay", "technique": "competition with immobilised ligand", "concentration": "1 µM", "measurement": "remaining binding", "value": "89.2%"}
{"Compound": "C=CC(=O)Nc1cc(Nc2nccc(Nc3cc(Cl)c(F)cc3C(C)(C)O)n2)c(OC)cc1N1CC[C@@H](N(C)C)C1", "effect on": "enzyme activity", "mode": "inhibitor", "concentration": "1 µM", "measurement": "inhibition", "value": "-2%"}
{"Compound": "CCCOc1ccc([C@@H]2[C@@H](C(=O)O)[C@H](c3ccc4c(c3)OCO4)CN2CC(=O)Nc2c(CC)cccc2CC)cc1", "effect on": "cell-free assay", "technique": "competition with immobilised ligand", "concentration": "1 µM", "measurement": "remaining binding", "value": "76%"}
{"Compound": "COc1cc(/C=C/C(=O)CC(=O)/C=C/c2ccc(O)c(OC)c2)ccc1O", "effect on": "enzyme activity", "mode": "inhibitor", "concentration": "1 µM", "measurement": "activity vs control", "value": "105%"}
{"Compound": "Nc1ncnc2occ(-c3ccc(NC(=O)Nc4cc(C(F)(F)F)ccc4F)cc3)c12", "effect on": "cell-free assay", "mode": "inhibitor", "concentration": "20 µM", "measurement": "remaining signal", "value": "8.8%"}
{"Compound": "CN1CCN(c2cnc3c(C4CCN(C(=O)c5ccc(OC(F)(F)F)cc5N)CC4)ncnc3c2)CC1", "effect on": "cell-free assay", "technique": "competition with immobilised ligand", "concentration": "1 µM", "measurement": "remaining binding", "value": "100%"}
{"Compound": "FC(F)(F)Oc1cccc(-c2cnc3ccc(-c4ccncc4)nn23)c1", "effect on": "enzyme activity", "mode": "inhibitor", "technique": "radiometric", "concentration": "1 µM", "measurement": "activity vs control", "value": "110%"}
